ChEMBL document CHEMBL3779876, “Synthesis and biological evaluation of novel 2,3-dihydrochromeno[3,4-d]imidazol-4(1H)-one derivatives as potent anticancer cell proliferation and migration agents” (Eur J Med Chem, 2016)
The source made the active and inactive calls. No cut-off for these calls is given here.

Legend:
[1] = Growth inhibition of human U87MG cells assessed as cell viability after 72 hrs by MTT assay; assay type: functional, cell-based, U-87MG ATCC; details: U-87 MG
Procedure, shortened: (§1)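 Cells were grown in DMEM or RPMI with 10% FBS and 1% penicillin/streptomycin at 37 °C, 5% CO2. They were seeded at 2000–3000 cells, rested 24 h, then exposed to a range of concentrations for 72 h. MTT (5 mg/mL stock) was added for 2–4 h at 37 °C and formazan dissolved in DMSO. A570 was read and IC50 calculated; triplicate wells, three separate experiments.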

[2] = Growth inhibition of human PC3 cells assessed as cell viability after 72 hrs by MTT assay; assay type: functional, cell-based; details: PC-3, 72 h; procedure, shortened: as §1
[3] = Growth inhibition of human SW620 cells assessed as cell viability after 72 hrs by MTT assay; assay type: functional, cell-based; details: SW-620, 72 h; procedure, shortened: as §1
SW-620 [4] = assay: Induction of apoptosis in human SW620 cells assessed as early apoptotic cells at 2.5 uM after 24 hrs by Annexin V-FITC/propidium iodide staining based flow cytometry (reference value: 2.81%); assay type: functional
[5] = Cell cycle arrest in human SW620 cells assessed as accumulation at G0/G1 phase at 5 uM after 24 hrs by propidium iodide staining based flow cytometry (reference value: 38.47%); assay type: functional; details: SW-620
[6] = Antitumor activity against human HCT116 cells xenografted in Balb/c athymic nude mouse assessed as tumor growth inhibition at 80 mg/kg, ip once in 2 days for 24 days measured every 2 days during compound treatment relative to control; assay type: functional; details: HCT-116, ip, read-out: TGI
Procedure, shortened: (§2)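 Female BALB/c athymic nude mice, 7 weeks old, received 1×10^7 HCT116 cells s.c. in the right flank. After one week, at about 100 mm³ mean tumour volume, mice were randomised to three groups of 8. Groups got vehicle, 40 or 80 mg/kg i.p. once every two days for 24 days. Tumour size and body weight were measured every two days. Volume = L×W²×0.5; inhibition was taken from mean volume change versus vehicle.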

SW-620 [7] = assay: Induction of apoptosis in human SW620 cells assessed as late apoptotic cells at 1.25 uM after 24 hrs by Annexin V-FITC/propidium iodide staining based flow cytometry (reference value: 1.02%); assay type: functional
SW-620 [8] = assay: Induction of apoptosis in human SW620 cells after 24 hrs by Annexin V-FITC/propidium iodide staining based flow cytometry; assay type: functional, cell-based
[9] = Cell cycle arrest in human SW620 cells assessed as accumulation at S phase at 1.25 uM after 24 hrs by propidium iodide staining based flow cytometry (reference value: 38.65%); assay type: functional; details: SW-620
SW-620 [10] = assay: Induction of apoptosis in human SW620 cells assessed as early apoptotic cells at 5 uM after 24 hrs by Annexin V-FITC/propidium iodide staining based flow cytometry (reference value: 2.81%); assay type: functional
[11] = Growth inhibition of human HCT116 cells assessed as cell viability after 72 hrs by MTT assay; assay type: functional, cell-based; details: HCT-116, 72 h; procedure, shortened: as §1
[12] = Cell cycle arrest in human SW620 cells assessed as accumulation at S phase at 0.625 uM after 24 hrs by propidium iodide staining based flow cytometry (reference value: 38.65%); assay type: functional; details: SW-620
SW-620 [13] = assay: Induction of apoptosis in human SW620 cells assessed as late apoptotic cells at 0.3125 uM after 24 hrs by Annexin V-FITC/propidium iodide staining based flow cytometry (reference value: 1.02%); assay type: functional
SW-620 [14] = assay: Induction of apoptosis in human SW620 cells assessed as early apoptotic cells at 1.25 uM after 24 hrs by Annexin V-FITC/propidium iodide staining based flow cytometry (reference value: 2.81%); assay type: functional
[15] = Cell cycle arrest in human SW620 cells assessed as accumulation at G0/G1 phase at 0.3125 uM after 24 hrs by propidium iodide staining based flow cytometry (reference value: 38.47%); assay type: functional; details: SW-620
SW-620 [16] = assay: Induction of apoptosis in human SW620 cells assessed as early apoptotic cells at 0.3125 uM after 24 hrs by Annexin V-FITC/propidium iodide staining based flow cytometry (reference value: 2.81%); assay type: functional
[17] = Cell cycle arrest in human SW620 cells assessed as accumulation at G0/G1 phase at 2.5 uM after 24 hrs by propidium iodide staining based flow cytometry (reference value: 38.47%); assay type: functional; details: SW-620
SW-620 [18] = assay: Induction of apoptosis in human SW620 cells assessed as late apoptotic cells at 2.5 uM after 24 hrs by Annexin V-FITC/propidium iodide staining based flow cytometry (reference value: 1.02%); assay type: functional
[19] = Cell cycle arrest in human SW620 cells assessed as accumulation at G0/G1 phase at 0.625 uM after 24 hrs by propidium iodide staining based flow cytometry (reference value: 38.47%); assay type: functional; details: SW-620
MCF7 [20] = assay: Growth inhibition of human MCF7 cells assessed as cell viability after 72 hrs by MTT assay; assay type: functional, cell-based; details: MCF7, 72 h; procedure, shortened: as §1
[21] = Growth inhibition of human LO2 cells assessed as cell viability after 72 hrs by MTT assay; assay type: cell-based; details: L02, 72 h; procedure, shortened: as §1
[22] = Cell cycle arrest in human SW620 cells assessed as accumulation at G0/G1 phase after 24 hrs by propidium iodide staining based flow cytometry; assay type: functional; details: SW-620
CT26 = assay: Growth inhibition of mouse CT26 cells assessed as cell viability after 72 hrs by MTT assay; assay type: functional, cell-based; details: CT26, 72 h; procedure, shortened: as §1
[23] = Cell cycle arrest in human SW620 cells assessed as accumulation at G2/M phase at 0.3125 uM after 24 hrs by propidium iodide staining based flow cytometry (reference value: 22.88%); assay type: functional; details: SW-620
SW-620 [24] = assay: Induction of apoptosis in human SW620 cells assessed as early apoptotic cells at 0.625 uM after 24 hrs by Annexin V-FITC/propidium iodide staining based flow cytometry (reference value: 2.81%); assay type: functional
[25] = Cell cycle arrest in human SW620 cells assessed as accumulation at G2/M phase at 2.5 uM after 24 hrs by propidium iodide staining based flow cytometry (reference value: 22.88%); assay type: functional; details: SW-620
MCF7 [26] = assay: Inhibition of cell migration in human MCF7 cells at 5 uM after 24 hrs by wound healing assay; assay type: functional, cell-based
Procedure, shortened: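 MCF-7 monolayers at 80–90% confluence were scratched with a sterile pipette tip. Fresh medium with 10% FBS and compound was added. Wounds were photographed at 0, 12 and 24 h at 37 °C.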

A549 = assay: Growth inhibition of human A549 cells assessed as cell viability after 72 hrs by MTT assay; assay type: functional, cell-based; details: A549, 72 h; procedure, shortened: as §1
SW-620 [27] = assay: Induction of apoptosis in human SW620 cells assessed as late apoptotic cells at 5 uM after 24 hrs by Annexin V-FITC/propidium iodide staining based flow cytometry (reference value: 1.02%); assay type: functional
[28] = Cell cycle arrest in human SW620 cells assessed as accumulation at S phase at 0.3125 uM after 24 hrs by propidium iodide staining based flow cytometry (reference value: 38.65%); assay type: functional; details: SW-620
[29] = Cell cycle arrest in human SW620 cells assessed as accumulation at G0/G1 phase at 1.25 uM after 24 hrs by propidium iodide staining based flow cytometry (reference value: 38.47%); assay type: functional; details: SW-620
[30] = Cell cycle arrest in human SW620 cells assessed as accumulation at S phase at 5 uM after 24 hrs by propidium iodide staining based flow cytometry (reference value: 38.65%); assay type: functional; details: SW-620
[31] = Cell cycle arrest in human SW620 cells assessed as accumulation at G2/M phase at 0.625 uM after 24 hrs by propidium iodide staining based flow cytometry (reference value: 22.88%); assay type: functional; details: SW-620
[32] = Cell cycle arrest in human SW620 cells assessed as accumulation at S phase at 2.5 uM after 24 hrs by propidium iodide staining based flow cytometry (reference value: 38.65%); assay type: functional; details: SW-620
[33] = Cell cycle arrest in human SW620 cells assessed as accumulation at G2/M phase at 5 uM after 24 hrs by propidium iodide staining based flow cytometry (reference value: 22.88%); assay type: functional; details: SW-620
HCT-116 [34] = assay: Inhibition of colony formation in human HCT116 cells at 0.3125 to 2.5 uM after 20 days by crystal violet staining based microscopic analysis; assay type: functional, cell-based
Procedure, shortened: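 HCT116 cells were plated at 500 per well, left overnight at 37 °C, then treated with fresh compound-containing medium. Colonies were washed with cold PBS, fixed in 4% paraformaldehyde and stained with 0.5% crystal violet for 15 min. Colonies over 50 cells were counted by microscope and expressed as % of control; three independent experiments.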

[35] = Cell cycle arrest in human SW620 cells assessed as accumulation at G2/M phase at 1.25 uM after 24 hrs by propidium iodide staining based flow cytometry (reference value: 22.88%); assay type: functional; details: SW-620
HCT-116 [36] = assay: Antitumor activity against human HCT116 cells xenografted in ip dosed Balb/c athymic nude mouse assessed as tumor growth inhibition administered once in 2 days for 24 days measured every 2 days during compound treatment; assay type: functional, organism-based; procedure, shortened: as §2
Mus musculus = assay: Toxicity in Balb/c athymic nude mouse xenografted with human HCT116 cells assessed as body weight loss at 40 to 80 mg/kg, ip once in 2 days for 24 days measured every 2 days during compound treatment; assay type: organism-based, HCT-116; details: in vivo; procedure, shortened: as §2
SW-620 [37] = assay: Induction of apoptosis in human SW620 cells assessed as late apoptotic cells at 0.625 uM after 24 hrs by Annexin V-FITC/propidium iodide staining based flow cytometry (reference value: 1.02%); assay type: functional

Nc1cccc(-c2ccc3oc(=O)c4[nH]c(=O)n(-c5ccccc5)c4c3c2)c1
IC50 [1]: > 40 µM
IC50 [2]: > 40 µM

Cc1ccccc1-c1ccc2oc(=O)c3[nH]c(=O)n(-c4ccccc4)c3c2c1
IC50 [1]: > 40 µM

CN1c2c(c3cc(-c4cnc5ccccc5c4)ccc3oc2=O)N(c2ccc(C(C)(C)C#N)cc2)C1(C)OC(C)(C)C (centres undefined)
IC50 [3]: 3.55 µM
Activity (SW-620 [4]): 16.78%
Activity [5]: 60%
inhibition in vivo at 80 mg/kg [6]: 53%
Activity (SW-620 [7]): 8.43%
Activity (SW-620 [8]): Dose-dependent effect
Activity [9]: 36.6%
IC50 [1]: > 31 µM
Activity (SW-620 [10]): 31.33%
IC50 [11]: 1.4 µM
Activity [12]: 36.9%
Activity (SW-620 [13]): 8.96%
Activity (SW-620 [14]): 16.76%
Activity [15]: 38.8%
Activity (SW-620 [16]): 6.75%
Activity [17]: 47.5%
Activity (SW-620 [18]): 9.44%
Activity [19]: 40.3%
IC50 (MCF7 [20]): 1.7 µM
IC50 [21]: 37 µM
Activity [22]: Dose-dependent effect
IC50 (CT26): 3.5 µM
Activity [23]: 26%
Activity (SW-620 [24]): 8.59%
IC50 [2]: 18 µM
Activity [25]: 15.3%
inhibition (MCF7 [26]): Active
IC50 (A549): 9.5 µM
Activity (SW-620 [27]): 11.57%
Activity [28]: 35.2%
Activity [29]: 43%
Activity [30]: 30.3%
Activity [31]: 22.8%
Activity [32]: 37.2%
Activity [33]: 9.68%
inhibition (HCT-116 [34]): Active
Activity [35]: 20.5%
TGI (HCT-116 [36]): Dose-dependent effect
Activity (Mus musculus): Non-toxic
Activity (SW-620 [37]): 9.09%

Cc1ccccc1-n1c(=O)[nH]c2c(=O)oc3ccc(-c4cnc5ccccc5c4)cc3c21
IC50 [1]: > 40 µM
IC50 [11]: > 40 µM
IC50 [2]: > 40 µM

O=c1oc2ccc(-c3ccc(O)cc3)cc2c2c1[nH]c(=O)n2-c1ccccc1
IC50 [1]: > 40 µM

CC(C)(C#N)c1ccc(-n2c(=O)[nH]c3c(=O)oc4ccc(-c5cccnc5)cc4c32)cc1
IC50 [1]: 25.6 µM
IC50 [2]: 38.2 µM

CC(C)(C#N)c1ccc(-n2c(=O)[nH]c3c(=O)oc4ccc(-c5cnc6ccccc6c5)cc4c32)cc1
IC50 [1]: 33.4 µM
IC50 [11]: 20.4 µM
IC50 [2]: 19.8 µM

N#CCc1ccc(-n2c(=O)[nH]c3c(=O)oc4ccc(-c5cccc(NS(=O)(=O)c6ccc(F)cc6)c5)cc4c32)cc1
IC50 [1]: > 40 µM
IC50 [11]: > 40 µM
IC50 [2]: > 40 µM

O=c1oc2ccc(-c3ccncc3)cc2c2c1[nH]c(=O)n2-c1ccccc1
IC50 [1]: 38.7 µM

N#CCc1ccc(-n2c(=O)[nH]c3c(=O)oc4ccc(-c5ccc(O)cc5)cc4c32)cc1
IC50 [1]: 29.6 µM
IC50 [11]: 30.1 µM
IC50 [2]: 30.6 µM

N#CCc1ccc(-n2c(=O)[nH]c3c(=O)oc4ccc(-c5cccc(N)c5)cc4c32)cc1
IC50 [1]: > 40 µM
IC50 [2]: 36.5 µM

Cc1ccccc1-n1c(=O)[nH]c2c(=O)oc3ccc(-c4cccnc4)cc3c21
IC50 [1]: > 40 µM
IC50 [11]: > 40 µM
IC50 [2]: > 40 µM

CS(=O)(=O)c1ccc(-c2ccc3oc(=O)c4[nH]c(=O)n(-c5ccc(CC#N)cc5)c4c3c2)cc1
IC50 [1]: 39.7 µM
IC50 [2]: 29.6 µM

N#CCc1ccc(-n2c(=O)[nH]c3c(=O)oc4ccc(-c5cccnc5)cc4c32)cc1
IC50 [1]: > 40 µM
IC50 [11]: 29.4 µM
IC50 [2]: > 40 µM
